ASAP1 GAP inh – inhibitors of human ASAP1 ArfGAP activity, primary screen, biochemical, fluorescence polarization; inhibition, % at 16.5 µM; actives 0.19% (n = 360,000); Arf-GAP with SH3 domain, ANK repeat and PH domain-containing protein 1 (Homo sapiens), …; ASAP1-stimulated ARF1 GTP hydrolysis, GDP FP detection; AID 624377, 2012; in the data active = inhibition above about 25%
PLCb3 inh – human PLC-beta3 inhibitors, primary screen, biochemical, fluorescence | Purified PLC-beta3, fluorogenic substrate | inhibition, % at 12.2 µM | actives 0.18% (n = 370,000) | 1-phosphatidylinositol 4,5-bisphosphate phosphodiesterase beta-3 (Homo sapiens), Q01970 | AID 720704, 2013; in the data active = inhibition above about 11%
Target sequence (Q01970 whole entry, looked up): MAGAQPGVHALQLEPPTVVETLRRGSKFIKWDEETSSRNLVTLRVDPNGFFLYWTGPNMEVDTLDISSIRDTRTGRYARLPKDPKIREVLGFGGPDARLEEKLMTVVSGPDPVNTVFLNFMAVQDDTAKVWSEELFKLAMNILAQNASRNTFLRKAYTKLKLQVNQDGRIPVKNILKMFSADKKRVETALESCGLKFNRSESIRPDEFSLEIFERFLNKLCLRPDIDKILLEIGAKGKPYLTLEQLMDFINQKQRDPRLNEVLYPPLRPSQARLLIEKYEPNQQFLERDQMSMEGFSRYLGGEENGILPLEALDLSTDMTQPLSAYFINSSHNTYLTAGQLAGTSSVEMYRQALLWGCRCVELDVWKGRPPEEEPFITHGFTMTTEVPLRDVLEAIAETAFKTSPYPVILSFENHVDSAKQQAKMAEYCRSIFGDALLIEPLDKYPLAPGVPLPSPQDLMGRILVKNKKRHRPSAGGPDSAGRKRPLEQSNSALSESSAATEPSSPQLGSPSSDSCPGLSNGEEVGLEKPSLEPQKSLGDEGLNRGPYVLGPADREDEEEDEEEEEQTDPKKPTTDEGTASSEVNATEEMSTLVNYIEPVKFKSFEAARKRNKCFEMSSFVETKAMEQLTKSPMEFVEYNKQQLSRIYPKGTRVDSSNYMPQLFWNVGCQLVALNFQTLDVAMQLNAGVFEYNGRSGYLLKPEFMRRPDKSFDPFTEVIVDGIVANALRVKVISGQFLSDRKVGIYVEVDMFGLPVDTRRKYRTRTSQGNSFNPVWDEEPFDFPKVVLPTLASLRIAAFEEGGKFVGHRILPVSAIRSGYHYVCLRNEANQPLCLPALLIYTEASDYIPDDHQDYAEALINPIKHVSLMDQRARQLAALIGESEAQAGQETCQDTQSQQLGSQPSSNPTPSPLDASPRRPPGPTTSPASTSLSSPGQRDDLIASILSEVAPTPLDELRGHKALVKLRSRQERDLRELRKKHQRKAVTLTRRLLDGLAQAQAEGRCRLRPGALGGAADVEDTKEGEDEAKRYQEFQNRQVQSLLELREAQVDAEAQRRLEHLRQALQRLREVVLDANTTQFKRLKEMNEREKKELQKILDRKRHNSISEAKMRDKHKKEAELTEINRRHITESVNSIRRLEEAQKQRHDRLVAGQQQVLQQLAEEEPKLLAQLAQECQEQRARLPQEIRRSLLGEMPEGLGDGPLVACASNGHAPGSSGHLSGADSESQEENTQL
ARFGAP1 inhibitor – inhibitors of rat ARFGAP1 GAP activity, primary screen, biochemical, fluorescence polarization, GDP tracer; Arfgap1-stimulated ARF1 GTP hydrolysis, GDP FP detection; actives 0.26% (n = 360,000); inhibition, % at 16.5 µM;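 active = inhibition above a per-plate limit, mean inhibition of low control wells plus 3 SD, cut at about 25% in these data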
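Assay system: purified rat His6-Arfgap1 residues 1-136 (GAP domain); Reagent: human Δ17 ARF1 bound to GTP; Dosing: 16.5 µM single point, 1.26% DMSO; Times: GTP hydrolysis reaction 2 h at 25 °C; Signal: FP, GDP Alexa 633 tracer displaced from anti-GDP antibody, 620/688 nm; Measure: % inhibition from polarization.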
sPLA2-III inh – human group III sPLA2 inhibitors, primary screen, biochemical, QFRET, BODIPY PC-A2 liposome substrate | inhibition, % at 12.2 µM | QFRET BODIPY PC-A2 liposome hydrolysis, fluorescence | Group 3 secretory phospholipase A2 (Homo sapiens), Q9NZ20 | actives 0.56% (n = 370,000) | AID 743126, 2013;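 active = inhibition above mean plus 3 SD of compounds lying within the high and low control bounds, cut at about 19% in these data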
PLCg1 inh – PLC-gamma1 enzyme inhibitors, primary screen, biochemical, fluorescence, purified enzyme | 1-phosphatidylinositol 4,5-bisphosphate phosphodiesterase gamma-1 (Homo sapiens), P19174 | fluorogenic substrate | inhibition, % at 12.2 µM | actives 0.84% (n = 370,000)
PLCg1 ctr – PLC-gamma1 enzyme inhibitors, counter-screen for PLC-beta3 inhibitor project, biochemical, fluorescence; shares compounds with PLCg1 inh; purified PLC-gamma1, fluorogenic substrate; AID 743258, 2014; actives 3.1% (n = 3,300); inhibition, % at 12.3 µM
PLCbeta3 conf – PLC-beta3 inhibitor confirmation, biochemical, fluorescence, purified enzyme. actives 1% (n = 3,300). shares compounds with PLCg1 inh. inhibition, % at 12.3 µM. fluorogenic substrate fluorescence; in the data active = inhibition above about 11%
Large screens that a line does not name were inactive (follow-up assays come after a bar, where shown). Most compounds without a hit are left out; they make up all but 1.9% or so of the library. Rule as the data show it, unless noted: active = inhibition above about 9.5%; inactive = the rest.

CCn1c(SCC(=O)Nc2cccc3ccccc23)nnc1-c1cccs1	none (no result: ASAP1 GAP inh, ARFGAP1 inhibitor)
O=S(=O)(O)c1ccc(N=NNc2ccc(Br)cc2)cc1	PLCg1 inh 9.8 | PLCg1 ctr inactive | PLCbeta3 conf inactive
CCOC(=O)c1sc(NC(=O)C2CC2)cc1C	PLCg1 inh 11 | PLCg1 ctr inactive | PLCbeta3 conf inactive
CCOC(=O)C1(CC2CCCCO2)CCN(S(=O)(=O)c2c(C)nn(C)c2C)CC1 (stereo not given)	PLCb3 inh 13.1, PLCg1 inh 12.9 | PLCg1 ctr inactive | PLCbeta3 conf inactive
COc1ccc(N=C2SC(CC(=O)Nc3ccccc3)C(=O)N2Cc2ccco2)cc1 (stereo not given)	PLCb3 inh 10.7 | PLCg1 ctr inactive | PLCbeta3 conf inactive
COc1ccc(S(=O)(=O)Nc2ccc(C)cc2)cc1N(C)S(=O)(=O)c1ccc(Cl)cc1	PLCg1 inh 11 | PLCg1 ctr inactive | PLCbeta3 conf inactive
O=C(Nc1ccnn1C1CCN(CCCC2CCCC2)CC1)c1ccccc1Cl	PLCg1 inh 10.9 | PLCg1 ctr inactive | PLCbeta3 conf inactive
Cc1cc2c(c(=O)o1)[C@@]1(C(=O)N(C)c3ccccc31)C1=C(CC(C)(C)CC1=O)O2	none
CC1(CC(=O)N/N=C/c2cc([N+](=O)[O-])c(O)cc2O)OCCO1	PLCg1 inh 9.6 | PLCg1 ctr 13 | PLCbeta3 conf inactive
N#CCCSCc1ccc(OCC(=O)O)cc1	PLCg1 inh 9.9 | PLCg1 ctr inactive | PLCbeta3 conf inactive
CCOc1ccccc1NC1=NC2CS(=O)(=O)CC2S1 (stereo not given)	none
COc1ccc(CC(=O)N/N=C/c2cccn2-c2ccc([N+](=O)[O-])cc2)cc1OC	PLCg1 inh 11.8 | PLCg1 ctr inactive | PLCbeta3 conf inactive
Cc1ccc(NC2=C/C(=N/S(=O)(=O)c3cccs3)c3ccccc3C2=O)cc1C	none
CC(C)OC(=O)C1=CNCC(C)(C)c2c1[nH]c1cc(F)ccc21	none (no result: ASAP1 GAP inh, ARFGAP1 inhibitor)
CC(C)(C)OC(=O)N1CCC(C(=O)Nc2ccc(C(=O)N3CCCC3)cc2)CC1	none
CCN(CC)C(=O)CC[C@@H]1CC[C@]2(CCCN(C(=O)c3cccnc3)C2)O1	none (no result: ASAP1 GAP inh, ARFGAP1 inhibitor)
CCOC(=O)C1=C(C(=O)OCC)C2N(Cc3ccc(C#N)cc3)c3ccccc3[C@@]23C[C@@H](C(=O)OC)N(S(=O)(=O)c2cccs2)C3=N1 (stereo not given in full)	none
CCOc1ccc(NC(=S)NC23CC4CC(CC(C4)C2)C3)cc1	none
CCOC(=O)C(CCCOc1ccccc1C)C(=O)OCC	PLCg1 inh 12 | PLCg1 ctr inactive | PLCbeta3 conf inactive
COCCCN1C(=O)[C@H](CC(=O)NCc2cccc3ccccc23)[C@]2(C(=O)OC)CCCCC=C12	none (no result: ASAP1 GAP inh, ARFGAP1 inhibitor)
CCC(CO)Nc1cccc2c1S(=O)(=O)N(Cc1cn(Cc3ccc(F)cc3)nn1)Cc1ccccc1O2 (stereo not given)	none (no result: ASAP1 GAP inh, ARFGAP1 inhibitor)
O=C(CCSc1ccccc1Cl)Nc1cccc([N+](=O)[O-])c1	PLCg1 inh 11 | PLCg1 ctr inactive | PLCbeta3 conf inactive
N#C/C(=C\c1cc(O)c(O)c(O)c1)C(N)=O	PLCg1 inh 18 | PLCg1 ctr inactive | PLCbeta3 conf inactive
C[C@@H]1COc2cc(Br)ccc2S(=O)(=O)N1Cc1cn(Cc2ccc(Cl)cc2)nn1	none (no result: ASAP1 GAP inh, ARFGAP1 inhibitor)
C#CCN(C)CC/C=C1\c2ccccc2CSc2ccccc21	PLCg1 inh 10 | PLCg1 ctr inactive | PLCbeta3 conf inactive
NC(=O)C1(N2CCCCC2)CCN(Cc2ccccc2Cl)CC1	PLCb3 inh 11 | PLCg1 ctr inactive | PLCbeta3 conf inactive
CC(C)CN1C(=O)[C@]2(CC(=O)N(C)C2c2ccccc2)c2cc(-n3cc(C4=CCCCC4)nn3)ccc21 (stereo not given in full)	none (no result: ASAP1 GAP inh, ARFGAP1 inhibitor)
CCOC(=O)N1CCC(N(CCN(C)C)C(=S)Nc2cccc(SC)c2)CC1	none
COc1ccc(/C=N/NC2=NCCCCC2)c(OC)c1	none
CCn1c(SCC(=O)Nc2ccccc2OC)nc2ccccc2c1=O	PLCg1 inh 11 | PLCg1 ctr inactive | PLCbeta3 conf inactive
COc1ccc(-n2c(=S)[nH]c3cc(C(=O)O)ccc3c2=O)cc1	none
CC1(C(=O)NC2CCCCCCC2)CCC(=O)N1Cc1ccco1 (stereo not given)	PLCg1 inh 9.8 | PLCg1 ctr inactive | PLCbeta3 conf inactive
O=C(c1ccc(F)cc1F)N(Cc1ccccn1)CC1CCCO1 (stereo not given)	none (no result: ASAP1 GAP inh, ARFGAP1 inhibitor)
N#Cc1ccccc1OCC(=O)NCCNC(=O)COc1ccccc1C#N	none
COc1ccccc1NC(=O)CNC(c1ccccc1)c1ccccc1	PLCg1 inh 13.2 | PLCg1 ctr inactive | PLCbeta3 conf inactive
O=[N+]([O-])c1ccc(C(=S)N2CCN(Cc3ccccc3)CC2)cc1	PLCg1 inh 10.5 | PLCg1 ctr inactive | PLCbeta3 conf inactive
O=C(CC1CCCC1)N[C@H](C(=O)N1CCC[C@H]1C(=O)NC1CCCC1)c1ccccc1	none
CN(C(=O)CCS(=O)(=O)c1ccc2c(c1)oc(=O)n2C)C1CCCCC1	PLCg1 inh 13.6 | PLCg1 ctr inactive | PLCbeta3 conf inactive
CCOC(=O)c1c(C)oc2ccc(OCC(N)=O)cc12	PLCb3 inh 11.2, PLCg1 inh 14.9 | PLCg1 ctr inactive | PLCbeta3 conf inactive
COc1cccc(-c2ccc3c(c2)[C@@H]2C[C@H]4[C@@H](CN2CC3)[C@H](C)ON4C)c1	none
COC(=O)C1CN(C2CCCC2)CCS(=O)(=O)N1Cc1cn(Cc2ccc(F)cc2)nn1 (stereo not given)	none (no result: ASAP1 GAP inh, ARFGAP1 inhibitor)
Cn1cc(CN2CCC(C(=O)NC(c3ccc(-c4ccccc4)cc3)c3cnccn3)CC2)c2ccccc21 (stereo not given)	PLCg1 inh 12 | PLCg1 ctr inactive | PLCbeta3 conf inactive
CCOC(=O)N1CCN(C(=O)c2ccc(Cn3c(=S)[nH]c4cc(OCC)c(OCC)cc4c3=O)cc2)CC1	none

High-throughput results (PubChem BioAssay)
